{"data": "Assay results collected from several papers", "cell line": "MV4-11", "observed": "cell growth or viability", "note": "Protocols differ between the studies behind these lines."}
{"Structure (SMILES)": "c1ccc(Oc2ccc(Nc3ccc4ncc(OCC5CCNCC5)nc4c3)cc2)cc1", "test": "XTT", "setting": "7 days", "endpoint": "EC50", "result": "880 nM"}
{"Structure (SMILES)": "CC(C)Cc1ccc([C@H](C)C(=O)O)cc1", "test": "MTT", "setting": "72 h", "endpoint": "IC50", "result": "277000 nM"}
{"Structure (SMILES)": "Fc1ccc(Oc2ccc(Nc3ccc4ncc(OCC5CCNCC5)nc4c3)cc2)cc1", "test": "XTT", "setting": "7 days", "endpoint": "EC50", "result": "960 nM"}
{"Structure (SMILES)": "Nc1ccccc1NC(=O)c1ccc(Cn2cnc3c(Nc4ccc(Cl)cc4)ncnc32)cc1", "test": "MTT", "setting": "72 h", "endpoint": "IC50", "result": "590 nM"}
{"Structure (SMILES)": "c1cc(-c2cc3ncc(OCC4CCNCC4)nc3cc2-c2cccc(N3CCCCC3)c2)cc(N2CCCCC2)c1", "test": "XTT", "setting": "7 days", "endpoint": "EC50", "result": "1400 nM"}
{"Structure (SMILES)": "Cc1cc2c(C(N)=O)cccc2n1-c1nc2c(c(NCc3ccccc3)n1)CCCN2", "setting": "72 h", "endpoint": "IC50", "result": "300 nM"}
{"Structure (SMILES)": "Cc1n[nH]c2ccc3nc(-c4ccc(C(=O)N(C)CCN(C)C)cc4)c4c(c3c12)CCC(C)(C)C4", "test": "resazurin", "setting": "72 h", "endpoint": "GI50", "result": "258 nM"}
{"Structure (SMILES)": "O=C(NO)c1ccc(Cn2cnc3c(Nc4ccc(F)c(Cl)c4)ncnc32)cc1", "test": "MTT", "setting": "72 h", "endpoint": "IC50", "result": "1140 nM"}
{"Structure (SMILES)": "O=C(NCCN1CCCC1)c1ccc(-c2nc3ccc4[nH]ncc4c3c3c2CCCC3)c(F)c1", "test": "resazurin", "setting": "72 h", "endpoint": "GI50", "result": "208 nM"}
{"Structure (SMILES)": "Cc1sc2c(c1C)C(c1ccc(Cl)cc1)=N[C@@H](CC(=O)NCCCCNC(=O)COc1cccc3c1C(=O)N(C1CCC(=O)NC1=O)C3=O)c1nnc(C)n1-2 (stereo partly drawn)", "test": "CCK-8", "setting": "72 h", "endpoint": "IC50", "result": "520 nM"}
{"Structure (SMILES)": "c1cc(N2CCCC2)ccc1-c1cc2ncc(OCC3CCNCC3)nc2cc1-c1ccc(N2CCCC2)cc1", "test": "XTT", "setting": "7 days", "endpoint": "EC50", "result": "1900 nM"}
{"Structure (SMILES)": "O=C(NO)c1ccc(Cn2cnc3c(Nc4cccc([N+](=O)[O-])c4)ncnc32)cc1", "test": "MTT", "setting": "72 h", "endpoint": "IC50", "result": "280 nM"}
{"Structure (SMILES)": "Cc1n[nH]c2ccc3nc(-c4ccc(C(=O)NCCN(C)C)cn4)c4c(c3c12)CCCCC4", "test": "resazurin", "setting": "72 h", "endpoint": "GI50", "result": "132 nM"}
{"Structure (SMILES)": "Nc1ccccc1NC(=O)c1ccc(Cn2cnc3c(Nc4ccc(Br)cc4F)ncnc32)cc1", "test": "MTT", "setting": "72 h", "endpoint": "IC50", "result": "280 nM"}
{"Structure (SMILES)": "Cc1n[nH]c2ccc3nc(-c4ccc(C(=O)NCCN(C)C)nc4)c4c(c3c12)CCCCC4", "test": "resazurin", "setting": "72 h", "endpoint": "GI50", "result": "181 nM"}
